# High-throughput results: PubChem, several laboratories
# This is a sample that favours compounds with a hit; in the whole collection about 1.2% have one here.
# FXIa inh 1536 – factor XIa (human) inhibition; P03951; purified FXIa, Boc-Glu-Ala-Arg-AMC fluorogenic substrate; inhibition, % at 5 µM; actives 0.14% (n = 220,000); AID 798;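 active = inhibition of at least 40%; inactive = inhibition below 40%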;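 note: fluorescence of freed AMC excited at 355 nm; 0% = enzyme without compound and 100% = no enzyme blank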
# Target sequence (P03951 19-387 limits assumed): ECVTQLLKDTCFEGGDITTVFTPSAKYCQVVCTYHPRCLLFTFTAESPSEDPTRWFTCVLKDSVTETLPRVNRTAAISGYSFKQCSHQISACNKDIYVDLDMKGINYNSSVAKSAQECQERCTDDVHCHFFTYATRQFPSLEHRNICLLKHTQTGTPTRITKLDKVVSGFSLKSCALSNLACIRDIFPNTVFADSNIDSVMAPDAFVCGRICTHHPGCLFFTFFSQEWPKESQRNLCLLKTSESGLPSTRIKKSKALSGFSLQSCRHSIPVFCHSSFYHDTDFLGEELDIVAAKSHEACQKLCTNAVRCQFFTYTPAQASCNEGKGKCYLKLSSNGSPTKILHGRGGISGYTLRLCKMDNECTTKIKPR
# Target sequence (P03951 388-625 limits assumed): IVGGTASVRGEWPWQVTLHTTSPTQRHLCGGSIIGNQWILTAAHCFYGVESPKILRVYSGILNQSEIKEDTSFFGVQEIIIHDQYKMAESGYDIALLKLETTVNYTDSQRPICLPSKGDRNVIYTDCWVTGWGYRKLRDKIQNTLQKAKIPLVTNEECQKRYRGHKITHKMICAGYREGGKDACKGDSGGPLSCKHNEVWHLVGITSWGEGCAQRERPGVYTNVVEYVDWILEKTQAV
# KLK5 inh – kallikrein 5 (human) inhibition | Q9Y337 | recombinant hK5, fluorogenic AMC substrate cleavage | inhibition, % at 5 µM | actives 0.59% (n = 210,000) | AID 873;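 active = inhibition of 40% or more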;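 note: 0% = enzyme controls without compound and 100% = no-enzyme blanks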
# thrombin 1536 – blocks human thrombin protease activity. P00734. alpha-thrombin, Boc-VPR-AMC fluorogenic substrate cleavage. inhibition, % at 5 µM. actives 0.26% (n = 220,000);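 active = inhibition at or above 40%; inactive = inhibition below 40%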;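 note: 0% = enzyme with no compound and 100% = wells without enzyme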
#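 Material: Human alpha-thrombin protein | Buffer or medium: pH 7.5 Tris-saline with Tween 20 | Reagent: Boc-VPR-AMC substrate, 15 µM final | Schedule: Reaction at ambient temperature | Detection: AMC fluorescence at 355 nm excitation and 460 nm emission | Evaluation: Percent inhibition scaled between no-compound controls and no-enzyme blanks | Controls: no-compound enzyme wells and no-enzyme blanks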
# Furin inh – human furin inhibition. P09958. purified furin, fluorogenic substrate cleavage. inhibition, % at 20 µM or 30 µM. actives 0.061% (n = 220,000); in the data active = inhibition above about 25%
# PERK inh – human PERK inhibition, primary cell-based screen | CHO PERK-DD fusion, SEAP luminescence translation reporter | AID 1416 | actives 0.17% (n = 220,000) | inhibition, % at 5.6 µM;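 active = inhibition above the mean inhibition of all tested compounds plus 3 SD, set separately per screening campaign, cut at about 2.9% in these data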;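 note: PERK kinase domain activated by AP20187 dimerizer at 100 nM; 0% = DMSO with dimerizer and 100% = rapamycin at 8.4 µM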
# FXIIa inh 1536 – factor XIIa (human) inhibition | P00748 | purified FXIIa, Boc-QGR-AMC fluorogenic substrate, 2 h | inhibition, % at 5 µM | actives 0.3% (n = 220,000) | AID 800; in the data active = inhibition above about 40%;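 note: 0% = enzyme with no compound and 100% = blank without enzyme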
# Active calls of the source: *; · = not tested or not shown.
SMILES,FXIa inh 1536,KLK5 inh,thrombin 1536,Furin inh,PERK inh,FXIIa inh 1536
CCCc1nc2ccccc2c(C(=O)OCC(=O)N2CCc3ccccc32)c1CC,20,58*,12,-6,-1,37
COc1cc(C(=O)OCCN2CCOCC2)ccc1O,2,-16,1,-22,1,11
O=C1c2oc3ccccc3c(=O)c2C(c2cccc(F)c2)N1CCCO (stereo not given),-7,-3,-2,-24,0,51*
Clc1ccc(C2CSc3c4ncnc-4ncn32)cc1 (stereo not given),19,46*,8,2,0,35
COc1cccc(NC(=O)CN(C)C(C)C(=O)Nc2ccc(S(=O)(=O)N3CCCC3)cc2)c1 (stereo not given),-3,1,-5,-22,1,3
Nc1nc(CSC(=S)N2CCCCC2)nc(Nc2ccccc2)n1,-7,67*,-24,-17,2,2
COC(=O)CNC(=O)CNC(=O)Nc1ccccc1Cl,-3,41*,6,-12,0,7
c1ccc2c(-c3nnc4n3CCCCC4)cc(-c3ccncc3)nc2c1,3,20,45*,-9,-1,13
O=c1cc(CSc2nnc(NC3CCCCC3)s2)nc2sccn12,-1,-5,-9,-24,0,2
Cc1ccccc1/C=N/NC(=O)Cn1cnc([N+](=O)[O-])n1,1,-8,0,-8,1,20
O=S(=O)(c1cccs1)N1CCC(CO)(Cc2cccc(F)c2)CC1,-6,-15,-3,-22,0,7
CS(=O)(=O)Nc1cccc(C(=O)CC2(O)C(=O)Nc3ccccc32)c1 (stereo not given),1,-16,4,-18,1,14
Cc1cccc(OC2CCN(Cc3nc(CC4CC4)no3)CC2)c1,-1,·,-5,-24,3.0*,4
Brc1c(C[n+]2ccccc2)nc2ccccn12,25,24,33,-5,0,53*
Cc1ccc(C(=O)NCCN2CCNC2=O)cc1,24,44*,19,-6,1,47*
COc1ncnc2c1sc1nc(-c3ccccc3)c3c(c12)CCCC3,-11,-6,-8,-14,0,-10
Cc1cc(C)c(C)c(C(=O)c2ccccc2C(=O)O)c1C,-1,0,-4,-21,0,10
CCCCCNC(=O)CSC1=N/C(=C\c2ccc(Cl)c(Cl)c2)C(=O)N1CC,7,7,7,-11,3.0*,9
O=C(CN1CCCN(Cc2ccc(F)cc2Cl)C1=O)NC1CCCCCCC1,7,104*,12,-21,0,24
COC(=O)CNC(=O)COC(=O)c1cc(SC)ccc1Cl,-8,-6,-32,-28,1,13
Fc1ccc(NC(=S)Nc2cccnc2)c(F)c1F,-5,-14,-1,-24,1,1
COc1cccc(C(=O)SC2=NCCS2)c1,21,60*,14,-18,1,22
CCOc1cc(S(=O)(=O)N2CCN(CC)CC2)ccc1Cl,0,-17,-1,-10,0,13
CC1CN(c2nc3ccccn3c(=O)c2/C=C(\C#N)S(=O)(=O)c2ccccc2)CC(C)O1 (stereo not given),2,1,3,31*,-1,19
CCc1ccc(-n2c(=O)c3ccccc3n(CC(=O)C(C)(C)C)c2=O)cc1,-6,-11,-3,-5,1,-4
SMILES,FXIa inh 1536,KLK5 inh,thrombin 1536,Furin inh,PERK inh,FXIIa inh 1536
NC(CC(=O)O)c1ccc(Br)cc1 (stereo not given),4,-5,-3,1,1,-11
CCN=C(NS(=O)(=O)c1ccc(Br)cc1)c1ccc(Cl)cc1,-1,-7,14,-21,-1,6
CCOC(=O)C(C)/C(C)=N/NC(=O)CCC(=O)Nc1cc(C)ccc1C (stereo not given),1,1,1,-25,1,10
O=[N+]([O-])c1cccc(C=Nc2cc3c(cc2Br)OCCO3)c1,8,51*,12,-20,0,-6
CC(OC(=O)CCCN1C(=O)c2ccccc2C1=O)C(=O)Nc1ncc(Cl)cc1Cl (stereo not given),1,70*,26,-21,1,-1
O=S1(=O)C=C(SCc2cccc(Cl)c2)Nc2ccccc21,2,5,4,-14,0,12
Cc1cc(NC(=O)COC(=O)C2CCN(S(=O)(=O)c3c(Cl)cccc3Cl)CC2)no1,19,15,-1,-22,0,43*
